In data set [1] the test system is A549. Kind of data set: Effect on B-Raf level in human A549 cells at five times IC50 value after 12 to 24 hrs by Western blot analysis. The format is ADME, cell-based. The method in brief:
(§1)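 MPER lysates with protease/phosphatase inhibitors. 15 µg protein per lane on reducing 10% SDS gels, transferred to PVDF, immunoblotted, HRP chemiluminescent detection.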
For orientation: Immunoblotting shows a protein as a band on a membrane.

Data set [2] deals with A549. Kind of data set: Cytotoxicity against human A549 cells assessed as cell growth inhibition after 72 hrs by MTS assay. The format is functional, cell-based. The note with it: A549, 72 h. In short, it runs like this: (§2)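 Cells grown to confluence, seeded at 2000 cells/well and left overnight to attach. Compound added across a concentration range in DMSO (1% final), then 72 h at 37 °C, 5% CO2. Growth read by MTS/PMS relative to 1% DMSO wells (100% growth). IC50 taken from two separate experiments, each in triplicate.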
(In general: Tetrazolium assays rely on reduction of a dye to a coloured formazan, in cell work by metabolically active cells.)

Data set [3] is described as follows: Cytotoxicity against human SKBR3 cells by MTS assay. The note with it: SK-BR-3.
The subject of data set [4] is MCF7. Kind of data set: Effect on Hsp90 expression in human MCF7 cells at 0.5 to 5 times IC50 value after 12 hrs by western blot analysis. The note with it: mcf7, 12 h. Format: ADME, cell-based. In short, it runs like this:
(§3)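 MPER lysates. 15 µg protein per lane, reducing 10% SDS-PAGE, PVDF transfer, immunoblot for EGFR, Her2, C-Raf and Hsp90, chemiluminescent detection.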

Data set [5] concerns the target T1, Heat shock protein HSP90 (Homo sapiens) (UniProt P07900+P08238). Kind of data set: Inhibition of Hsp90 in human A549 cells assessed as decrease in Her2 levels at five times IC50 value after 12 hrs by Western blot analysis. Format: cell-based.
Data set [6] deals with T1, Heat shock protein HSP90 (Homo sapiens). Kind of data set: Inhibition of Hsp90 in human A549 cells assessed as decrease in EGFR levels at five times IC50 value after 12 hrs by Western blot analysis. Format: cell-based.
The test system of data set [7] is MCF7. Briefly: Cytotoxicity against human MCF7 cells assessed as cell growth inhibition after 72 hrs by MTS assay. Format: functional, cell-based. As to conditions: MCF7, 72 h. In short, it runs like this:
as §2

Data set [8] deals with T1, Heat shock protein HSP90 (Homo sapiens). Kind of data set: Inhibition of Hsp90 in human A549 cells assessed as decrease in C-Raf levels at five times IC50 value after 12 hrs by Western blot analysis. Format: cell-based.
Data set [9] shares this target. Briefly: Inhibition of Hsp90 in human MCF7 cells assessed as decrease in Her2 levels at five times IC50 value after 12 hrs by Western blot analysis. Format: cell-based. The method in brief:
as §3

Data set [10] deals with MRC5. Kind of data set: Cytotoxicity against human MRC5 cells assessed as cell growth inhibition after 72 hrs by MTS assay. The format is cell-based. The note with it: MRC5, 72 h. The method in brief:
as §2

In data set [11] the target is T1, Heat shock protein HSP90 (Homo sapiens). Kind of data set: Inhibition of Hsp90 in human MCF7 cells assessed as decrease in EGFR levels at five times IC50 value after 12 hrs by Western blot analysis. Format: cell-based. The method in brief:
as §3

Data set [12] shares this target. Briefly: Inhibition of Hsp90 in human MCF7 cells assessed as decrease in C-Raf levels at five times IC50 value after 12 hrs by Western blot analysis. The format is cell-based. In short, it runs like this: as §3
The target in data set [13] is T2, B-raf/RAF proto-oncogene serine/threonine-protein kinase (Homo sapiens) (UniProt P04049+P15056). Briefly: Inhibition of B-Raf/C-Raf in human A549 cells assessed as effect on phosphorylated ERK levels at five times IC50 value after 24 hrs by Western blot analysis. The format is cell-based. In short, it runs like this: as §1
T2 sequence (P04049 whole entry, looked up): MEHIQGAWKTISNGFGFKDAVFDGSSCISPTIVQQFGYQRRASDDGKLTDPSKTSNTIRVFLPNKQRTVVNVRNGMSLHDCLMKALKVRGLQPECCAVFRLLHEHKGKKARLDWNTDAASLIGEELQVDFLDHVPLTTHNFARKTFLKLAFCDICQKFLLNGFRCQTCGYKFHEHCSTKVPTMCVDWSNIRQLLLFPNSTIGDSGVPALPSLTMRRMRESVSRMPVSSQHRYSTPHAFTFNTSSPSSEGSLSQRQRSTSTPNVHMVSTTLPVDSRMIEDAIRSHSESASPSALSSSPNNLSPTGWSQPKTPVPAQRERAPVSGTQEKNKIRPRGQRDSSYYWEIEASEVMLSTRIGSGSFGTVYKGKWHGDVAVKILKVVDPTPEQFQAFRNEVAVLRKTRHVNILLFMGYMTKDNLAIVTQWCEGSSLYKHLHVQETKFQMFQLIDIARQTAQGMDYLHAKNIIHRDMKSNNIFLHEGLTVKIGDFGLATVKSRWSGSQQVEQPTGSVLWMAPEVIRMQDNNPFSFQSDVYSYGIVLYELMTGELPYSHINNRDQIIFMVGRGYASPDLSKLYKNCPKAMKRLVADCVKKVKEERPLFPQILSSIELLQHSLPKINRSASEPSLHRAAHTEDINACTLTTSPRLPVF
T2 sequence (P15056 whole entry, looked up): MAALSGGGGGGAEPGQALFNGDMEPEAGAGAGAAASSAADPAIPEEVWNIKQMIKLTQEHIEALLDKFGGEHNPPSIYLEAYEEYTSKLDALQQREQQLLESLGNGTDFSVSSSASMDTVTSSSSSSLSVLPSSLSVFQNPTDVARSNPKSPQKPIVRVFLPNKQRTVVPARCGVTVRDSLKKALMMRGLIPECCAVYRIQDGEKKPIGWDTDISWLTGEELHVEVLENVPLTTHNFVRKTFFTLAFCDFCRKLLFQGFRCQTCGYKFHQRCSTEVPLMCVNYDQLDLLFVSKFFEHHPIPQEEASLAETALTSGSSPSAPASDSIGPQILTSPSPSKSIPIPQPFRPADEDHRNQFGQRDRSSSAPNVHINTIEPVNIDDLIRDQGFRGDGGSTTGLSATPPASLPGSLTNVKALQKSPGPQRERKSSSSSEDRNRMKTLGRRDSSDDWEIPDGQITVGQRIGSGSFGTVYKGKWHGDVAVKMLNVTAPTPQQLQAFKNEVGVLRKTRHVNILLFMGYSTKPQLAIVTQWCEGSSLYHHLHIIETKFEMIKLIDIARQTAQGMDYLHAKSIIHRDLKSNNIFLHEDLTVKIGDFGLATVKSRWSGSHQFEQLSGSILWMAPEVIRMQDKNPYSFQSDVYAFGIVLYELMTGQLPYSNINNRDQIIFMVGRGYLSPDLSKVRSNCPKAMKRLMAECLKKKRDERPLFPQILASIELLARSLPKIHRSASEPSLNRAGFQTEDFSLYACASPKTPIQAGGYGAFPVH
Data set [14] addresses T2, B-raf/RAF proto-oncogene serine/threonine-protein kinase (Homo sapiens). Briefly: Inhibition of B-Raf/C-Raf in human A549 cells assessed as decrease in phosphorylated ERK levels at five times IC50 value after 12 hrs by Western blot analysis. The format is cell-based.
Data set [15] has the same target. Briefly: Inhibition of B-Raf/C-Raf in human A549 cells assessed as decrease in phosphorylated MEK levels at five times IC50 value after 12 hrs by Western blot analysis. Format: cell-based.
The target is the same in data set [16]. Briefly: Inhibition of B-Raf/C-Raf in human A549 cells assessed as effect on phosphorylated MEK levels at five times IC50 value after 24 hrs by Western blot analysis. Format: cell-based. The method in brief:
as §1

For data set [17], the target named is T1, Heat shock protein HSP90 (Homo sapiens). Briefly: Inhibition of Hsp90 in human A549 cells assessed as decrease in c-Raf levels at five times IC50 value after 24 hrs by Western blot analysis. Format: cell-based. The method in brief: as §1
Data set [18] shares this target. Kind of data set: Inhibition of Hsp90 in human A549 cells assessed as decrease in Her2 levels at five times IC50 value after 24 hrs by Western blot analysis. The format is cell-based. In short, it runs like this:
as §1

Data set [19] shares this target. Kind of data set: Inhibition of Hsp90 in human A549 cells assessed as decrease in EGFR levels at five times IC50 value after 24 hrs by Western blot analysis. Format: cell-based. In short, it runs like this:
as §1

The target is the same in data set [20]. Briefly: Inhibition of Hsp90 in human PC3MM2 cells upto 100 uM by luciferase refolding assay. Format: cell-based. In short, it runs like this: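 Luciferase-expressing PC3-MM2 cells heat-denatured at 50 °C for 8–12 min until luminescence fell to 1% of initial. 60,000 cells/100 µL added to compound (0–100 µM, 1% DMSO final) and left 1 h to recover. Luciferin/ATP/CoA reagent then added and luminescence read at once. Refolding expressed relative to 1% DMSO wells; triplicate points fitted to dose-response curves.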

Data set [21] shares this target. Kind of data set: Inhibition of Hsp90 in human A549 cells assessed as decrease in C-Raf levels at five times IC50 value after 2 to 12 hrs by Western blot analysis. The format is cell-based. The method in brief:
(§4)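 Lysed in MPER with protease/phosphatase inhibitors, clarified at 14,000g. 15 µg protein per lane run on reducing 10% gels, transferred to PVDF, immunoblotted, detected by HRP chemiluminescence.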

The test system of data set [22] is A549. Kind of data set: Effect on total Mek level in human A549 cells at five times IC50 value after 2 to 12 hrs by western blot analysis. The format is ADME, cell-based. In short, it runs like this: as §4
Data set [23] addresses T1, Heat shock protein HSP90 (Homo sapiens). Kind of data set: Inhibition of Hsp90 in human A549 cells assessed as effect on c-Raf protein degradation at 0.5 to 5 times IC50 value after 12 hrs by western blot analysis. Format: cell-based. In short, it runs like this:
as §3

The target is the same in data set [24]. Briefly: Inhibition of Hsp90 in human A549 cells assessed as effect on EGFR protein degradation at 0.5 to 5 times IC50 value after 12 hrs by western blot analysis. Format: cell-based. The method in brief:
as §3

The target is the same in data set [25]. Briefly: Inhibition of Hsp90 in human MCF7 cells assessed as effect on EGFR protein degradation at 0.5 to 5 times IC50 value after 12 hrs by western blot analysis. Format: cell-based. The method in brief: as §3
The target in data set [26] is T2, B-raf/RAF proto-oncogene serine/threonine-protein kinase (Homo sapiens). Briefly: Inhibition of B-Raf/C-Raf in human A549 cells assessed as decrease in phosphorylated ERK levels at five times IC50 value by Western blot analysis. The format is cell-based. The note with it: TDE = time-dependent effect.
Data set [27] has the same target. Briefly: Inhibition of B-Raf/C-Raf heterodimerization in human A549 cells at five times IC50 value after 24 hrs by SDS-PAGE/Western blot analysis. The format is cell-based. In short, it runs like this:
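Lysed in 0.1% NP40, 50 mM Tris pH 7.5, 150 mM NaCl with inhibitors. 500 µg protein incubated with B-Raf antibody overnight at 4 °C, captured on Protein G beads for 3 h at 4 °C, washed, eluted, then SDS-PAGE and immunoblot for c-Raf.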

For data set [28], the system named is A549. Kind of data set: Inhibition of PI3K activity in human A549 cells assessed as effect on phosphorylated Akt level at five times IC50 value after 2 to 12 hrs by Western blot analysis. Format: cell-based. The method in brief:
as §4

Data set [29] deals with A549. Briefly: Effect on total Erk level in human A549 cells at five times IC50 value after 2 to 12 hrs by western blot analysis. Format: ADME, cell-based. The method in brief: as §4
Data set [30] concerns A549. Kind of data set: Effect of total Akt levels in human A549 cells at five times IC50 value after 2 to 12 hrs by Western blot analysis. The format is ADME, cell-based. The method in brief:
as §4

In data set [31] the target is T2, B-raf/RAF proto-oncogene serine/threonine-protein kinase (Homo sapiens). Briefly: Inhibition of B-Raf/C-Raf in human A549 cells assessed as decrease in phosphorylated MEK levels after 12 hrs by Western blot analysis. The format is cell-based.
Data set [32] has the same target. Briefly: Inhibition of B-Raf/C-Raf in human A549 cells assessed as decrease in phosphorylated MEK levels at five times IC50 value by Western blot analysis. The format is cell-based. The note with it: TDE = time-dependent effect.
Data set [33] has as its target T1, Heat shock protein HSP90 (Homo sapiens). Kind of data set: Inhibition of Hsp90 in human MCF7 cells assessed as effect on Her2 protein degradation at 0.5 to 5 times IC50 value after 12 hrs by western blot analysis. Format: cell-based. In short, it runs like this:
as §3

Data set [34] addresses T2, B-raf/RAF proto-oncogene serine/threonine-protein kinase (Homo sapiens). Briefly: Inhibition of B-Raf/C-Raf in human A549 cells assessed as decrease in phosphorylated ERK levels after 12 hrs by Western blot analysis. Format: cell-based.
Data set [35] addresses T1, Heat shock protein HSP90 (Homo sapiens). Briefly: Inhibition of Hsp90 in human MCF7 cells assessed as effect on c-Raf protein degradation at 0.5 to 5 times IC50 value after 12 hrs by western blot analysis. The format is cell-based. In short, it runs like this:
as §3

Data set [36] shares this target. Briefly: Inhibition of Hsp90 in human A549 cells assessed as effect on Her2 protein degradation at 0.5 to 5 times IC50 value after 12 hrs by western blot analysis. The format is cell-based. The method in brief: as §3
Data set [37] has the same target. Briefly: Inhibition of Hsp90 in human A549 cells assessed as effect on EGFR levels at five times IC50 value after 2 to 12 hrs by Western blot analysis. Format: cell-based. The method in brief: as §4

Our source for the Activity, IC50 and inhibition values is ChEMBL document CHEMBL3769404, “Novobiocin Analogues That Inhibit the MAPK Pathway” (J Med Chem, 2016).

Calls of active or inactive are those of the source. The rule behind the calls is not given here.

In general, IC50 refers to the concentration needed to halve the response being measured. As to `N#Cc1c(Oc2ccc(F)c(NC(=O)Cc3cccc(C(F)(F)F)c3)c2)ccc2nc(NC(=O)C3CC3)sc12`, in [1], the Activity result was “Non-toxic”. For the same compound, in data set [2], the IC50 stood at 1.7 µM.

In data set [3], `CO[C@@H]1[C@@H](OC(N)=O)[C@@H](O)[C@H](Oc2ccc3c(O)c(NC(=O)c4ccc(O)c(CC=C(C)C)c4)c(=O)oc3c2C)OC1(C)C` [NOVOBIOCIN] came in with an IC50 of 700 µM.

Consider `Cc1c(OC2CCN(C)CC2)ccc2cc(NC(=O)Nc3ccccc3)c(=O)oc12`, for which, in data set [4], the Activity entry was “Non-toxic”. Further, the inhibition result in data set [5], in [6], in data set [8], in data set [9], in data set [11] and in data set [12] was “Active” throughout. The results for the IC50 in [7], in data set [2] and in data set [10] were 0.77 µM, 0.24 µM and 3.6 µM, respectively.

Consider `COc1cccc(-c2cccc(NC(=O)Nc3cc4ccc(OC5CCN(C)CC5)c(C)c4oc3=O)c2)c1`, for which the inhibition entry in [13] and in data set [16] was “inactive” throughout. The inhibition entry in data set [14] and in [15] was “Active” each time. Besides, the 50% inhibitory concentration (IC50) in [2] came out at 0.28 µM.

With `Cc1c(OC2CCN(C)CC2)ccc2cc(NC(=O)Nc3cccc(-c4ccccc4)c3)c(=O)oc12`, the inhibition entry in data set [17], in data set [18] and in data set [19] was “Active” throughout. In data set [2], the IC50 was 0.06 µM.

On to `CCCS(=O)(=O)Nc1ccc(F)c(C(=O)c2c[nH]c3ncc(-c4ccc(Cl)cc4)cc23)c1F` [VEMURAFENIB], for which the Activity entry in data set [1] is “Non-toxic”.

As to `COc1cccc(-c2cc(NC(=O)Nc3cc4ccc(OC5CCN(C)CC5)c(C)c4oc3=O)ccc2OC)c1`, the inhibition entry in data set [20], in data set [21], in data set [23], in data set [24], in [25] and in data set [33] was “inactive” throughout. The inhibition result in [35], in data set [36] and in data set [37] was “inactive” in each case. The Activity result in data set [22], in data set [29] and in data set [30] was “Non-toxic” each time. The inhibition entry was “tde” in data set [26], “Dose-dependent effect” in [31], “tde” in data set [32] and “Dose-dependent effect” in [34]. The inhibition entry in [27] was “Active”. In addition, the IC50 in [7] turned out to be 0.17 µM; in data set [2] it was 0.15 µM; in data set [10] it was 4.3 µM. Moreover, the result in data set [28] was inactive.

In the case of `COc1ccc(NC(=O)Nc2cc3ccc(OC4CCN(C)CC4)c(C)c3oc2=O)cc1-c1ccccc1`, the inhibition result in [13] and in data set [16] was “inactive” in each case. In addition, the inhibition entry in data set [14] and in data set [15] was “Active” in each case. Moreover, the IC50 in data set [2] was determined as 0.41 µM.
